Results from PubChem BioAssay AID373 (The Scripps Research Institute Molecular Screening Center, 2006).
Hit rate of the full screen: of about 60,000 compounds, about 60 (0.1%) were called active. The sample holds actives, similar compounds and a random draw of the others, so the mix is not that of the screen. A number with no mark means an inactive call.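 The calls were made as follows: active = activation above the screen-wide mean plus 3 SD (cut at about 4.5% in these data, passing the limit was not always enough); inactive = the rest, inconclusive results apart.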

Biological target: Sphingosine 1-phosphate receptor 3 (Homo sapiens) (UniProt Q99500)
Experiment: activators of S1P3 receptor signaling – cell-based, primary and confirmation, NFAT-BLA reporter, primary screen (AID 373)
Conditions: S1P3 NFAT-BLA reporter cells, agonism, FRET ratio, at 4.5 µM, hits give high values, relative to 1 µM S1P, basal subtracted
In short: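 Benchmarks: high control 1 µM S1P / System: stable CHO line with human S1P3, Gα16, NFAT-BLA reporter / Dosing: single compound concentration, 4.5 µM final / Timing: 4 h compound at 37 °C, 2 h substrate at RT / Measured by: FRET β-lactamase substrate fluorescence, excitation 405 nm, 460/535 nm emission ratio, background-subtracted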

Sequence of Sphingosine 1-phosphate receptor 3 (Homo sapiens) (Q99500 whole entry, looked up): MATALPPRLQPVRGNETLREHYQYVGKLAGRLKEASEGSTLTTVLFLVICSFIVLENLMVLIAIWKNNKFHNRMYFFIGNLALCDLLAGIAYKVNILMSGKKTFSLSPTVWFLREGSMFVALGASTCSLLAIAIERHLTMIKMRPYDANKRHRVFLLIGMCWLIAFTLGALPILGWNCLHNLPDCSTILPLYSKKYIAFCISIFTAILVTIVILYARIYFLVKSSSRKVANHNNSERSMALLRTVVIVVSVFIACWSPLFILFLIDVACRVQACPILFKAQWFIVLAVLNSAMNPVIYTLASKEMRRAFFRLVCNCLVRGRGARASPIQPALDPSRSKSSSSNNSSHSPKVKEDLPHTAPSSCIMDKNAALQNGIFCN

| Structure (SMILES) | activation [%] |
| --- | --- |
| Cc1ccccc1-n1c(SCC(=O)NCc2cccs2)nnc1-c1ccncc1 | 0.9 |
| CC1(C)Oc2ccc(C(=O)N3CCOCC3)cc2N(CC(=O)Nc2ccccc2)C1=O | -0.1 |
| CCCCc1nc2c(=O)[nH]c3ccccc3c2o1 | -0.4 |
| C=CCn1c(C2CC(=O)N(c3ccc(C)cc3)C2)nc2ccccc21 (stereo not drawn) | -2.5 |
| O=C(COc1ccccc1)N1CCc2ccccc2C1 | 0.4 |
| CC(=O)CSc1nnc(CSc2ncccn2)n1C1CCCCC1 | -0.6 |
| CC1(C)CC(=O)C(C2=NC(C)(C)Cc3ccccc32)=C(O)C1 | -2 |
| CC(C)C(=O)Nc1cccc(C(=O)Nc2ccc3c(c2)OCO3)c1 | -1.2 |
| COc1ccc(OC)c2c1sc(=NC(=O)CN1C(=O)CCC1=O)n2C | -2.3 |
| OCc1nc(CO)n(Cc2ccccc2)n1 | -1 |
| COc1ccc(N2C(=O)CN=C2Nc2cccc(C)c2C)cc1OC | 0.2 |
| CCCc1nnc(NC(=O)CN2C(=O)c3ccccc3S2(=O)=O)s1 | -1 |
| CCOC(=O)c1sc(/N=C/Nc2nc(C)c(C(=O)OCC)s2)nc1C | -1.5 |
| N#CCCN(CCC#N)c1nnc(-c2ccccc2)s1 | -0.2 |
| CCOC(=O)C1C(=O)C=C(c2ccc(OC)cc2)CC1c1ccco1 (stereo not drawn) | -1.9 |
| Cc1nc(SC(C)C)[nH]c(=O)c1Cc1ccccc1 | 0.1 |
| CCCc1cc(=O)oc2c(C)c(O)c(CN3CCCCC3)cc12 | -2.1 |
| CCC(=O)Nc1ccccc1C(=O)N1CCN(Cc2ccccc2)CC1 | -1.1 |
| NS(=O)(=O)c1ccc(NS(=O)(=O)/C=C/c2ccccc2)cc1 | 1.3 |
| Cc1occc1C(=O)Nc1cccc(Cn2cccn2)c1 | -0.4 |
| COc1ncnc2sc3c(c12)CCCC3 | -0.3 |
| COc1ccc(C)cc1S(=O)(=O)NC1CCCCC1 | -0.3 |
| CCOc1cccc(/C(O)=C2/C(=O)C(=O)N(CCOC)C2c2ccncc2)c1 (stereo not drawn) | -1.3 |
| CCOC(=O)c1sc(NC(=O)C(CC)Sc2nccn2C)nc1C (stereo not drawn) | -1.7 |
| Cc1cccc(NC(=O)CN2CCCN(S(=O)(=O)c3ccc(Br)s3)CC2)c1 | -1.4 |
| CCOC(=O)c1cc(-c2nnc(-c3cc(OC)c(OC)c(OC)c3)o2)c(C)nc1C | -1.5 |

| Structure (SMILES) | activation [%] |
| --- | --- |
| CCOC(=O)c1c(C(C#N)C#N)cc(C)nc1C | -3.8 |
| O=C(Cn1nnc(-c2ccccc2)n1)NCc1ccccc1 | -0.5 |
| Cc1cc(C)nc(SCc2nnc(SCC(=O)Nc3ncc(C)s3)n2Cc2ccco2)n1 | 0 |
| CCn1ncc(C2=NOC(C(=O)Nc3ccccc3C(=O)OC)C2)c1C (stereo not drawn) | -0.6 |
| CC1Cc2cc(/C(O)=C3\C(=O)C(=O)N(CCN4CCOCC4)C3c3ccccc3F)ccc2O1 (stereo not drawn) | 0.5 |
| CC1CN(C(=O)CN2C(=O)NC(C)(c3ccccc3)C2=O)CC(C)O1 (stereo not drawn) | 1.6 |
| O=C1NC(Nc2nc3ccccc3s2)(C(F)(F)F)C(=O)N1C1CCCCC1 (stereo not drawn) | -0.5 |
| Cc1nc(SCC(=O)Nc2cc(C)on2)c2c3c(sc2n1)CCCC3 | -0.8 |
| CCOc1ccc(NC(=O)N(CCC(C)C)C(C)c2ccco2)cc1 (stereo not drawn) | -0.3 |
| Cc1cc(=O)n(C)c(=O)n1CCCNc1ccccc1 | -0.2 |
| CCOc1ccc(CNC(=O)C2CC(=O)N(C3CCCC3)C2)cc1OC (stereo not drawn) | 0.9 |
| O=C1CCC(Cc2ccccc2)N1 (stereo not drawn) | 0.3 |
| CCCCOc1ccc(-c2nnc(-c3ccco3)o2)cc1 | -0.5 |
| COC(=O)N1CN(C(=O)OC)CN(C(=O)OC)C1 | -0.2 |
| COC(=O)CN(c1nc(C)c(Cl)c(OC)n1)S(=O)(=O)c1ccc(C)cc1 | -1.1 |
| O=C(O)c1ccc(NS(=O)(=O)c2cccc3nsnc23)cc1 | -0.5 |
| Cn1c(=O)[nH]c(=O)c2c1nc(Br)n2CCCCSc1nc2ccccc2o1 | -1.6 |
| O=C(NCCN1CCOCC1)c1ccc2c(c1)ncn2C1CCCC1 | -0.2 |
| COc1cccc(OCC(=O)Nc2ccccc2C(N)=O)c1 | -1.1 |
| CCOC(=O)N1CCN(C(=O)c2cc3c(-c4ccc(Cl)cc4)nn(C)c3s2)CC1 | -1.5 |
| Cc1cc(C)c2nc(SCCC#N)nc(C)c2c1 | -0.8 |
| c1cc(-c2nn[nH]n2)ccc1CN1CCCCC1 | -0.2 |
| N#CC(C(N)=O)=C1CCC2(CC1)OCCCCO2 | -0.6 |
| CC(CNC(=O)c1ccc(Br)o1)NC(=O)c1ccc(Br)o1 (stereo not drawn) | -0.8 |
| Cc1ccc(OCC(=O)Nc2ccc(-c3nc4ncccc4o3)cc2)cc1 | 0.4 |
| O=c1c2ccccc2[nH]c(=S)n1CCN1CCC(=C(c2ccc(F)cc2)c2ccc(F)cc2)CC1 | -2.2 |

| Structure (SMILES) | activation [%] |
| --- | --- |
| Cc1cc(NC(=O)CCC(=O)N(c2ccccc2)C(C(=O)NC2CCCC2)c2ccncc2)no1 (stereo not drawn) | -0.2 |
| O=C(OCCO)c1cc(Cl)c(C(=O)OCCO)cc1Cl | -1.2 |
| Cc1cccc(NC(=O)C2CCN(S(=O)(=O)c3cccc4cccnc34)CC2)c1 | -0.2 |
| CN(C)c1ccnc2sc3c(=O)n(Cc4ccccc4)cnc3c12 | -1.9 |
| CCN1C(=O)/C(=C2\SC(N3CCCCC3)=NC2=O)c2ccccc21 | -0.5 |
| COc1ccc2c(c1OC)C(=O)OC2c1c(O)nc(SC)n(-c2ccccc2)c1=O (stereo not drawn) | -2.9 |
| CCc1nnc(NC(=O)c2cccs2)s1 | 0.7 |
| COc1ccc(C(=O)N(CCN2CCOCC2)CC(=O)NC2CCCC2)cc1OC | 0.6 |
| CCn1c(=O)cc(O)c2ccccc21 | 0.7 |
| CCOC(=O)C1=C(C)N=c2s/c(=C\C(=O)OC)c(=O)n2C1c1ccc(OC)cc1 (stereo not drawn) | -0.8 |
| O=C(CCc1ccccc1)Nc1cccc(-c2nnc(-c3ccco3)o2)c1 | -0.9 |
| CCc1cc(=O)oc2cc(C)cc(OC(C)C(=O)O)c12 (stereo not drawn) | -0.4 |
| COc1ccc(Cn2nnc3c(=O)[nH]c(C4CCN(C(=O)c5ccccc5Cl)CC4)nc32)cc1 | -0.1 |
| COc1ccc(N2C(=O)C3CCCN3C2c2cccc(OC)c2)cc1 (stereo not drawn) | -0.5 |
| Cc1ccc(C(=O)Nc2nnc(-c3cccs3)s2)cc1C | -0.6 |
| COc1ccccc1NC(=O)CN1CCN(S(=O)(=O)c2ccc(Br)cc2)CC1 | -0.8 |
| Cc1ccc(C(C(=O)NCc2ccco2)N(CC2CCCO2)C(=O)Cn2nnc3ccccc32)cc1 (stereo not drawn) | -0.7 |
| CC1CCN(Cc2nc3c(c(=O)n(C)c(=O)n3C)n2Cc2cccc3ccccc23)CC1 | -0.5 |
| COC(=O)Cn1c(=NC(=O)CSCC(=O)Nc2cc(C)on2)sc2ccccc21 | -0.5 |
| COC(=O)c1c(-c2ccc(C)cc2)csc1N | -0.4 |
| CCOC(=O)N1CCN(CC(=O)c2ccc3c(c2)CCN3)CC1 | 0 |
| CC(C)(C)c1ccc(NC(=O)NCc2ccco2)cc1 | -0.2 |
| CC(=O)CCS(=O)(=O)c1ccc(C)c(C)c1 | -3 |
| COC(=O)c1ccc(CSc2nncn2C)cc1 | -1.1 |
| CCn1cc(C(=O)NCC2CCCO2)c(=O)c2cc(S(=O)(=O)N3CCCCC3)ccc21 (stereo not drawn) | -0.3 |
| O=c1oc2c(CN3CCCCC3)c(O)ccc2c2c1CCCCC2 | -1 |
